In brackets after ≈: the same amount, converted by molar mass.

The subject of series [1] is Human immunodeficiency virus 1. As to the kind of experiment: Antiviral activity against HIV1 NL4-3 assessed as inhibition of viral infection in human TZM-bl cells measured after 1 day by luciferase reporter gene assay. The settings on record: Human immunodeficiency virus 1, NL4-3, TZM-bl, 24 h. It counts as functional, organism-based. A general note: In a reporter assay the amount or activity of a reporter protein is the signal.

Series [2] can be described thus: n-octanol-water partition coefficient, logP of compound at pH 7.4 stirred for 24 hrs followed by overnight incubation by HPLC analysis. It counts as physicochemical.
Series [3] in a line: Metabolic stability in human liver microsomes assessed as parent compound remaining at 1 uM incubated for 30 mins in presence of NADPH by LC-MS analysis. It counts as ADME. The note with it: read-out: Stability. In a few lines: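 Compound at 1 µM final with 0.1 mg/mL human liver microsomes, 5 mM MgCl2, 1.0 mM NADPH in 0.1 M potassium phosphate pH 7.4 at 37 °C. Parent measured by LC-MS/MS (MRM, ESI).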
For orientation: Microsomes from liver hold many membrane-bound enzymes, among them those of drug oxidation.

Series [4] can be described thus: Aqueous solubility in pH 7.4 phosphate buffer at 10 mg/ml after 4 hrs by UV-HPLC method. It counts as physicochemical. The settings on record: pH 7.4, 4 h.
Series [5] is described as follows: Aqueous solubility in 0.01 M Hcl at pH 2 at 10 mg/ml after 4 hrs by UV-HPLC method. It counts as physicochemical. The settings on record: buffer, pH 2, 4 h.
The test system of series [6] is Human immunodeficiency virus 1. The series is described as follows: Antiviral activity against rilpivirine resistant HIV1 harboring reverse transcriptase E138K mutant assessed as inhibition of viral infection in human TZM-bl cells measured after 1 day by luciferase reporter gene assay. It counts as functional, organism-based. The note with it: Human immunodeficiency virus 1, TZM-bl, 24 h.

A short description of series [7]: Cytotoxicity against human TZM-bl cells assessed as reduction in cell viability after 1 day by CytoTox-Glo assay. The note with it: for CC50: tzm, 24 h; for CC50 at 24 h: TZM-bl cells. It counts as cell-based. The procedure, abridged:
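TZM-bl cells exposed to graded compound concentrations for 1 day, run in parallel with the antiviral assay. Viability read by CytoTox-Glo following the manufacturer's protocol.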

Series [8] concerns Human immunodeficiency virus 1. As to the kind of experiment: Resistance index, ratio of EC50 for rilpivirine resistant HIV1 harboring reverse transcriptase E138K mutant infected in human TZM-bl cells to EC50 for HIV1 NL4-3 infected in human TZM-bl cells. It counts as functional.
The test system of series [9] is Human immunodeficiency virus 1. As to the kind of experiment: Antiviral activity against HIV1 3B infected in human MT2 cells measured on day 4 post infection by p24 ELISA method. It counts as functional, organism-based. The settings on record: Human immunodeficiency virus 1, 3B, MT2, 96 h.
Series [10] can be described thus: Selectivity index, ratio of CC50 for human TZM-bl cells to EC50 for HIV1 3B infected in human MT2 cells. It counts as toxicity, cell-based.
In another series the test system is Liver microsome. As to the kind of experiment: Half life in human liver microsomes at 1 uM by LC-MS analysis. It counts as ADME. In a few lines:
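Compound at 1 µM final with 0.1 mg/mL human liver microsomes, 5 mM MgCl2, 1.0 mM NADPH in 0.1 M potassium phosphate pH 7.4 at 37 °C. Quenched with ice-cold acetonitrile at 0, 5, 15, 30 and 45 min, in duplicate. Parent measured by LC-MS/MS (MRM, ESI).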

Take `Cc1cc(CCC#N)cc(C)c1Oc1cc(Nc2ccc(C#N)cc2)c(N)cc1C(=O)NC1CC1`: the concentration giving a half-maximal response (EC50) in series [1] is 2 nM; in [6] it was 22.1 nM; in series [9], 9.58 nM. In series [2], this compound had a log distribution coefficient (logD) at 24 h of 2.61. Moreover, the remaining at 0.5 h, 1 µM in series [3] was found to be 63.2%. The solubility was found to be 1.94 µg/mL (≈ 4.17 µM) in [4] and 141 µg/mL (≈ 303 µM) in series [5]. Besides, the CC50 in series [7] was 121000 nM. Also, the “Ratio EC50” value in [8] turned out to be 11. In addition, the “Ratio CC50/EC50” value in series [10] is recorded as 12630.
On to `Cc1cc(CCC#N)cc(C)c1Oc1cc(Nc2ccc(C#N)cc2)c(N)cc1C(=O)NC(C)C`, for which the EC50 in [1] was 72.6 nM; in [9] it was 47.7 nM. Besides, the CC50 in [7] came out at 184000 nM. For the same compound, in series [10], the “Ratio CC50/EC50” value amounted to 3857.
In the case of `Cc1cc(CCC#N)cc(C)c1Oc1ccc(N)c(Nc2ccc(C#N)cc2)c1`, the results for the EC50 in [1], in series [6] and in [9] were 16 nM, 113 nM and 11.6 nM, respectively. The CC50 at 24 h in [7] was over 200000 nM. The “Ratio EC50” value in series [8] worked out at 7.1. For the same compound, the “Ratio CC50/EC50” value in [10] is given as over 17241.
Regarding `Cc1cc(CCC#N)cc(C)c1Oc1cc(Nc2ccc(C#N)cc2)c(N)cc1COC(=O)C1CC1`, the EC50 in series [1] turned out to be 1.63 nM; in [6], 23.3 nM; in series [9] it was 23.2 nM. Besides, the logD at 24 h in series [2] was determined as 2.51. Moreover, the remaining at 0.5 h, 1 µM in series [3] came to 4.18%. Moreover, the solubility in series [4] turned out to be 1.64 µg/mL (≈ 3.41 µM); in [5] it was 1.24 µg/mL (≈ 2.58 µM). Further, in series [7], the CC50 turned out to be 42200 nM. Besides, in [8], the “Ratio EC50” value is 14. Moreover, the t1/2 in the series with Liver microsome turned out to be 0.195 h. Besides, the “Ratio CC50/EC50” value in [10] is given as 1818.
For `COC(=O)c1cc(N)c(Nc2ccc(C#N)cc2)cc1Oc1c(Br)cc(CCC#N)cc1OC`, the values for the EC50 in series [1], in series [6] and in series [9] were 5.19 nM, 9.98 nM and under 0.122 nM, respectively. The logD at 24 h in series [2] is 2.85. In addition, the remaining at 0.5 h, 1 µM in [3] turned out to be 81.5%. Also, the results for the solubility in [4] and in [5] were 0.2 µg/mL (≈ 0.384 µM) and 1.73 µg/mL (≈ 3.32 µM), respectively. Also, in series [7], the CC50 was 10100 nM. In addition, the “Ratio EC50” value in [8] is recorded as 1.9. The compound also showed a t1/2 in the series on Liver microsome of 2.32 h. For the same compound, the “Ratio CC50/EC50” value in series [10] is over 82787.
As to `COC(=O)c1cc(N)c(Nc2ccc(C#N)cc2)cc1Oc1c(OC)cc(CCC#N)cc1OC`, the EC50 turned out to be 102 nM in [1] and 329 nM in [9]. In [7], the cytotoxic concentration (CC50) was determined as 128000 nM. Also, the “Ratio CC50/EC50” value in [10] worked out at 389.
On to `Cc1cc(CCC#N)cc(C)c1Oc1cc(Nc2ccc(C#N)cc2)c(N)cc1CN1CCN(C)CC1`, for which, in series [1], the half-maximal effective concentration (EC50) stood at 115 nM.
On to `CNC(=O)OCc1cc(N)c(Nc2ccc(C#N)cc2)cc1Oc1c(C)cc(CCC#N)cc1C`, for which the EC50 amounted to 16 nM in series [1], 93.8 nM in series [6] and 8.32 nM in series [9]. In addition, the CC50 in series [7] is 46800 nM. Moreover, the “Ratio EC50” value in [8] is 5.8. Further, the “Ratio CC50/EC50” value in [10] worked out at 5625.
For the compound `CNC(=O)c1cc(N)c(Nc2ccc(C#N)cc2)cc1Oc1c(OC)cc(CCC#N)cc1OC`, the EC50 amounted to 178 nM in [1] and 137 nM in [9]. Moreover, the CC50 in series [7] is 42600 nM. Besides, the “Ratio CC50/EC50” value in [10] is recorded as 311.
As for `Cc1cc(CCC#N)cc(C)c1Oc1cc(Nc2ccc(C#N)cc2)c(N)cc1CNC1CC1`, the EC50 in [1] is 0.53 nM; in series [6], 25.7 nM; in series [9] it was 6.25 nM. The compound also registered a logD at 24 h in [2] of 3.69. For the same compound, the remaining at 0.5 h, 1 µM in [3] came to 78.4%. For the same compound, the solubility came to 13.6 µg/mL (≈ 30.1 µM) in [4] and 276 µg/mL (≈ 611 µM) in [5]. Also, the CC50 in series [7] came to 25500 nM. Moreover, the “Ratio EC50” value in series [8] worked out at 48. In the series on Liver microsome, this compound returned a t1/2 of 1.65 h. In addition, the “Ratio CC50/EC50” value in series [10] came out at 4080.
`Cc1cc(/C=C/C#N)cc(C)c1Nc1ccnc(Nc2ccc(C#N)cc2)n1` [RILPIVIRINE] registered a log distribution coefficient (logD) at 24 h in [2] of over 5. For the same compound, the remaining at 0.5 h, 1 µM in series [3] stood at 80.2%. The CC50 at 24 h in [7] was over 30000 nM. This compound also showed a t1/2 in the series on Liver microsome of 1.93 h.

In general, EC50 refers to the concentration giving half of the maximal effect. The logD is the decadic logarithm of the distribution of all forms, ionised or not, between an organic phase and buffer at a given pH. A low value points to lower lipophilicity. As a reminder, the solubility is the concentration that dissolves in the medium under given conditions. A higher solubility goes with much dissolved substance. A word on the CC50: it is the concentration that lowers cell viability or growth by half.

For the origin of these results see ChEMBL document CHEMBL3808367, “Novel HIV-1 Non-nucleoside Reverse Transcriptase Inhibitor Agents: Optimization of Diarylanilines with High Potency against Wild-Type and Rilpivirine-Resistant E138K Mutant Virus” (J Med Chem, 2016).
